From ChEMBL document CHEMBL4715715, “Synthesis and biological evaluation of arylcinnamide linked combretastatin-A4 hybrids as tubulin polymerization inhibitors and apoptosis inducing agents” (Bioorg Med Chem Lett, 2016)
One block for each molecule: values may come before it.

Assays:
[1] = system: COLO 205; assay: Antiproliferative activity against human COLO 205 cells assessed as cell growth inhibition measured after 48 hrs by SRB assay; format: functional
In short: (§1)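 Sulforhodamine B (SRB) cell-staining assay across a panel of human cancer lines. Growth inhibition is reported as GI50.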

[2] = system: HeLa; assay: Antiproliferative activity against human HeLa cells assessed as cell growth inhibition measured after 48 hrs by SRB assay; format: functional; in short: as §1
[3] = system: DU-145; assay: Antiproliferative activity against human DU-145 cells assessed as cell growth inhibition measured after 48 hrs by SRB assay; format: functional; in short: as §1
[4] = system: MIA PaCa-2; assay: Antiproliferative activity against human MIA Paca-2 cells assessed as cell growth inhibition measured after 48 hrs by SRB assay; format: functional; in short: as §1
[5] = system: K562; assay: Antiproliferative activity against human K562 cells assessed as cell growth inhibition measured after 48 hrs by SRB assay; format: functional; in short: as §1
[6] = system: MCF7; assay: Antiproliferative activity against human MCF7 cells assessed as cell growth inhibition measured after 48 hrs by SRB assay; format: functional; in short: as §1
[7] = system: SK-OV-3; assay: Antiproliferative activity against human SK-OV-3 cells assessed as cell growth inhibition measured after 48 hrs by SRB assay; format: functional; in short: as §1
[8] = system: HOP-62; assay: Antiproliferative activity against human HOP-62 cells assessed as cell growth inhibition measured after 48 hrs by SRB assay; format: functional; in short: as §1
[9] = system: MCF7; assay: Cell cycle arrest in human MCF7 cells assessed as accumulation at S phase at 50 nM measured after 48 hrs by propidium iodide staining based flow cytometry (reference value: 3.1 %); format: functional
In short: (§2)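 MCF-7 cells were treated at 50 and 100 nM for 48 h. Cell-cycle phase distribution (sub-G1, G0/G1, S, G2/M %) was read by flow cytometry against untreated control.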

[10] = Inhibition of porcine brain tubulin polymerization measured after 1 hr in presence of GTP by fluorescence assay; format: tissue-based, Sus scrofa
In short: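 Tubulin assembly followed by the rise in fluorescence (ex 360 nm, em 420 nm) over 1 h at 37 °C. Compounds tested at a final 3 μM with a reference control. IC50 defined as the concentration inhibiting 50% of tubulin assembly. Mean ± SD of two experiments in triplicate.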

[11] = system: MCF7; assay: Cell cycle arrest in human MCF7 cells assessed as accumulation at G2/M phase at 50 nM measured after 48 hrs by propidium iodide staining based flow cytometry (reference value: 8.44 %); format: functional; in short: as §2
[12] = system: MCF7; assay: Induction of apoptosis in human MCF7 cells assessed as late apoptotic cells at 50 nM measured after 48 hrs by annexinV-FITC/propidium iodide staining based flow cytometry (reference value: 0.6 %)
[13] = system: MCF7; assay: Induction of apoptosis in human MCF7 cells assessed as live cells at 50 nM measured after 48 hrs by annexinV-FITC/propidium iodide staining based flow cytometry (reference value: 95 %)
[14] = system: MCF7; assay: Cell cycle arrest in human MCF7 cells assessed as accumulation at G0/G1 phase at 50 nM measured after 48 hrs by propidium iodide staining based flow cytometry (reference value: 85.3 %); format: functional; in short: as §2
[15] = system: MCF7; assay: Induction of apoptosis in human MCF7 cells assessed as late apoptotic cell population at 50 nM measured after 48 hrs by Annexin V-FITC/PI staining based flow cytometry (reference value: 1 %)
[16] = system: MCF7; assay: Induction of apoptosis in human MCF7 cells assessed as early apoptotic cell population at 50 nM measured after 48 hrs by Annexin V-FITC/PI staining based flow cytometry (reference value: 0.7 %)
[17] = system: MCF7; assay: Induction of apoptosis in human MCF7 cells assessed as early apoptotic cells at 50 nM measured after 48 hrs by annexinV-FITC/propidium iodide staining based flow cytometry (reference value: 4.4 %); format: functional
In short: (§3)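 MCF-7 cells were treated at 50 and 100 nM for 48 h. Annexin V-FITC/PI dual staining was read by flow cytometry. Cells were quadrant-gated as UL, UR, LL and LR, with untreated control alongside.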

[18] = system: MCF7; assay: Cell cycle arrest in human MCF7 cells assessed as accumulation at sub-G1 phase at 50 nM measured after 48 hrs by propidium iodide staining based flow cytometry (reference value: 2.4 %); format: functional; in short: as §2
[19] = species: Sus scrofa; assay: Inhibition of porcine brain tubulin polymerization at 3 uM measured after 1 hr in presence of GTP by fluorescence assay relative to control; format: tissue-based
In short: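 Tubulin polymerization was followed by fluorescence (excitation 360 nm, emission 420 nm) for 1 h at 37 °C. Compounds were at 3 μM final, with and without compound. Values are mean ± SD of two experiments done in triplicate.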

[20] = system: MCF7; assay: Induction of apoptosis in human MCF7 cells assessed as necrotic cells at 50 nM measured after 48 hrs by annexinV-FITC/propidium iodide staining based flow cytometry (reference value: 0.1 %); format: functional; in short: as §3

Compound: COc1ccc(/C=C\c2cc(OC)c(OC)c(OC)c2)c(NC(=O)/C=C/c2cccc(O)c2)c1O
GI50 [1]: 13.4 µM | GI50 [2]: 0.0949 µM | GI50 [3]: 70 nM | GI50 [4]: 0.098 µM | GI50 [5]: 94 nM | GI50 [6]: 63 nM | GI50 [7]: 0.097 µM | GI50 [8]: 82 nM

Compound: COc1ccc(/C=C\c2cc(OC)c(OC)c(OC)c2)c(NC(=O)/C=C/c2ccc(C(F)(F)F)cc2)c1O
GI50 [1]: > 100 µM | GI50 [2]: > 100 µM | GI50 [3]: > 100000 nM | GI50 [4]: > 100 µM | GI50 [5]: 58000 nM | GI50 [6]: 83700 nM | GI50 [7]: > 100 µM | GI50 [8]: > 100000 nM

Compound: COc1ccc(/C=C\c2cc(OC)c(OC)c(OC)c2)c(NC(=O)/C=C/c2ccc(F)cc2)c1O
GI50 [1]: 67.6 µM | GI50 [2]: 24 µM | GI50 [3]: 83 nM | GI50 [4]: 78.1 µM | GI50 [5]: 23500 nM | GI50 [6]: 66 nM | GI50 [7]: 47.5 µM | GI50 [8]: 43000 nM

Compound: C#CCOc1cccc(/C=C/C(=O)Nc2c(/C=C\c3cc(OC)c(OC)c(OC)c3)ccc(OC)c2O)c1
GI50 [1]: > 100 µM | GI50 [2]: > 100 µM | GI50 [3]: 96400 nM | GI50 [4]: > 100 µM | GI50 [5]: > 100000 nM | GI50 [6]: 11600 nM | GI50 [7]: > 100 µM | GI50 [8]: > 100000 nM

Compound: COc1ccc(/C=C\c2cc(OC)c(OC)c(OC)c2)c(NC(=O)/C=C/c2cc(OC)c(OC)c(OC)c2)c1O
GI50 [1]: 76 µM | GI50 [2]: 14.9 µM | GI50 [3]: 95 nM | GI50 [4]: 64.5 µM | GI50 [5]: 28000 nM | GI50 [6]: 79 nM | GI50 [7]: 20.9 µM | GI50 [8]: 24800 nM

Compound: COc1ccc(/C=C\c2cc(OC)c(OC)c(OC)c2)c(NC(=O)/C=C/c2ccc([N+](=O)[O-])cc2)c1O
GI50 [1]: 10.3 µM | GI50 [2]: 15.7 µM | GI50 [3]: 85 nM | GI50 [4]: 40.8 µM | GI50 [5]: 97 nM | GI50 [6]: 72 nM | GI50 [7]: 17 µM | GI50 [8]: 61 nM

Compound: COc1ccc(/C=C\c2cc(OC)c(OC)c(OC)c2)cc1O [COMBRETASTATIN A4]
GI50 [1]: 0.025 µM | GI50 [2]: 0.008 µM | Activity [9]: 1.43% | IC50 [10]: 1480 nM | Activity [11]: 37.41% | late apoptotic cells [12]: 3.6% | live cells [13]: 65.7% | Activity [14]: 56.19% | Activity [15]: 24.5% | Activity [16]: 3.6% | GI50 [3]: 46 nM | Activity [17]: 30.2% | Activity [18]: 2.71% | inhibition [19]: 72.2% | GI50 [5]: 31 nM | Activity [20]: 0.5% | GI50 [6]: 33 nM | GI50 [7]: 31.6 µM | GI50 [8]: 150 nM

Compound: COc1cccc(/C=C/C(=O)Nc2c(/C=C\c3cc(OC)c(OC)c(OC)c3)ccc(OC)c2O)c1
GI50 [1]: > 100 µM | GI50 [2]: 18.1 µM | GI50 [3]: > 100000 nM | GI50 [4]: 93.9 µM | GI50 [5]: 98 nM | GI50 [6]: 59500 nM | GI50 [7]: 17.6 µM | GI50 [8]: 65400 nM

Compound: COc1ccc(/C=C\c2cc(OC)c(OC)c(OC)c2)c(NC(=O)/C=C/c2ccc(Cl)cc2)c1O
GI50 [1]: > 100 µM | GI50 [2]: 38.8 µM | GI50 [3]: 54100 nM | GI50 [4]: > 100 µM | GI50 [5]: 24900 nM | GI50 [6]: 55500 nM | GI50 [7]: 62.6 µM | GI50 [8]: 79400 nM

Compound: C=CCOc1cccc(/C=C/C(=O)Nc2c(/C=C\c3cc(OC)c(OC)c(OC)c3)ccc(OC)c2O)c1
GI50 [1]: 18 µM | GI50 [2]: 0.0787 µM | GI50 [3]: 85 nM | GI50 [4]: 0.098 µM | GI50 [5]: 91 nM | GI50 [6]: 83 nM | GI50 [7]: 0.082 µM | GI50 [8]: 60 nM

Now from value to molecule, other results behind:

GI50 [1]: 0.098 µM | GI50 [2]: 0.09 µM | GI50 [3]: 72 nM | GI50 [4]: 0.098 µM | GI50 [5]: 93 nM | GI50 [6]: 60 nM | GI50 [7]: 0.096 µM
Compound: COc1cc(/C=C/C(=O)Nc2c(/C=C\c3cc(OC)c(OC)c(OC)c3)ccc(OC)c2O)ccc1O
GI50 [8]: 79 nM

GI50 [1]: > 100 µM | GI50 [2]: 15.9 µM | GI50 [3]: 117 nM | GI50 [4]: 46.3 µM | GI50 [5]: 23700 nM | GI50 [6]: 95 nM | GI50 [7]: 1.8 µM
Compound: COc1ccc(/C=C/C(=O)Nc2c(/C=C\c3cc(OC)c(OC)c(OC)c3)ccc(OC)c2O)cc1O
GI50 [8]: 17100 nM

GI50 [1]: > 100 µM | GI50 [2]: 49.2 µM | GI50 [3]: 64700 nM | GI50 [4]: > 100 µM | GI50 [5]: 46800 nM | GI50 [6]: 19400 nM | GI50 [7]: 52.6 µM
Compound: COc1ccc(/C=C/C(=O)Nc2c(/C=C\c3cc(OC)c(OC)c(OC)c3)ccc(OC)c2O)cc1[N+](=O)[O-]
GI50 [8]: 71300 nM

GI50 [1]: 0.089 µM | GI50 [2]: 0.091 µM | GI50 [3]: 79 nM | GI50 [4]: 14.3 µM | GI50 [5]: 89 nM | GI50 [6]: 50 nM | GI50 [7]: 0.097 µM
Compound: COc1ccc(/C=C/C(=O)Nc2c(/C=C\c3cc(OC)c(OC)c(OC)c3)ccc(OC)c2O)cc1N
GI50 [8]: 44 nM

GI50 [1]: 0.096 µM | GI50 [2]: 0.099 µM | GI50 [3]: 75 nM | GI50 [4]: 23.5 µM | GI50 [5]: 96 nM | GI50 [6]: 95 nM | GI50 [7]: 7.9 µM
Compound: COc1cc(/C=C/C(=O)Nc2c(/C=C\c3cc(OC)c(OC)c(OC)c3)ccc(OC)c2O)ccc1[N+](=O)[O-]
GI50 [8]: 84 nM

GI50 [1]: 0.086 µM | GI50 [2]: 0.09 µM | GI50 [3]: 85 nM | GI50 [4]: 0.097 µM | GI50 [5]: 82 nM | GI50 [6]: 74 nM | GI50 [7]: 0.094 µM
Compound: COc1cc(/C=C/C(=O)Nc2c(/C=C\c3cc(OC)c(OC)c(OC)c3)ccc(OC)c2O)ccc1N
GI50 [8]: 31 nM
